In one assay the test system is HuT78. In words: Giant-cell formation between persistently HIV-1 infected HUT-78 cells and uninfected MOLT-4 cells. The format is functional, cell-based. Summed up: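 MOLT-4 cells were co-cultured with an equal number of HUT-78 cells persistently infected with HIV-1 IIIB or HIV-2 ROD, with varying compound concentrations. Syncytia were counted by flow cytofluorography after 24 h. EC50 is the concentration giving 50% protection against giant-cell formation.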

The nature of assay [1]: In vitro anticoagulant activity determined by clotting test of activated partial thromboplastin time (APTT) on a pool of human plasma. The format is functional. The gist of the method:
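Activated partial thromboplastin time clotting test on pooled human plasma, run on an automatic coagulometer. Activities were calculated according to the European Pharmacopoeia.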

For assay [2], the system named is MT4. In words: Effective concentration to achieve 50% protection of MT-4 cells against the cytopathic effect of HIV-1. The format is functional, cell-based. A general note: Damage to the host cells serves as the signal in cytopathic effect assays.
For assay [3], the system named is MT4. Briefly: Effective concentration to achieve 50% protection of MT-4 cells against the cytopathic effect of HIV-2. The format is functional, cell-based.
Assay [4] has as its system MT4. Briefly: Selectivity index for CC50 (cytotoxic concentration based on the reduction of the viability of mock-infected MT-4 cells) to that of EC50 against HIV-1. The format is functional. The gist of the method: (§1)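 MT-4 cells at 3 × 10^5 cells/mL were infected with HIV-1 IIIB or HIV-2 ROD at 100 CCID50/mL, or mock-infected, alongside serial compound dilutions. Viability was read by MTT after 5 days at 37 °C. CC50 comes from mock-infected cells and EC50 from protection against cytopathicity. Index = CC50/EC50.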

Assay [5] concerns MT4. Briefly: Selectivity index for CC50 (cytotoxic concentration based on reduction of viability of mock-infected MT-4 cells) to that of EC50 against HIV-2. In kind it is functional. Summed up: as §1
Setting [6] is: Homo sapiens, HuT78, read-out: EC50.
The mark [7] stands for this setting: Homo sapiens, MT4, read-out: EC50.

By EC50 is commonly meant the concentration giving half of the maximal effect. `CCCCCC(=O)OCC1OC(OC2C(C(=O)[O-])OC(OC3C(NC(C)=O)C(OC4C(C(=O)[O-])OC(C)C(OC(=O)CCCCC)C4O)OC(COC(=O)CCCCC)C3OS(=O)(=O)[O-])C(OC(=O)CCCCC)C2OC(=O)CCCCC)C(NC(C)=O)C(OC)C1OS(=O)(=O)[O-].[Na+].[Na+].[Na+].[Na+]` (configuration not stated): the values for the EC50 with HuT78 (setting [6]), in the assay with MT4 [2] (setting [7]) and in the assay with MT4 [3] (setting [7]) were 41 µg/mL, 19.4 µg/mL and 5.4 µg/mL, respectively. Moreover, the APTT in assay [1] was determined as 3.4 IU mg-1. Also, the figures for the Selectivity index with MT4 [4] and in the assay with MT4 [5] were 4 and 17.5, respectively.

For `COC1C(NC(C)=O)C(OC2C(C(=O)[O-])OC(OC3C(NC(C)=O)C(OC4C(C(=O)[O-])OC(C)C(OC(C)=O)C4O)OC(COC(C)=O)C3OS(=O)(=O)[O-])C(OC(C)=O)C2OC(C)=O)OC(COC(C)=O)C1OS(=O)(=O)[O-].[Na+].[Na+].[Na+].[Na+]` (configuration not stated), the values for the EC50 with HuT78 (setting [6]), in the assay with MT4 [2] (setting [7]) and with MT4 [3] (setting [7]) were greater than 50 µg/mL, greater than 500 µg/mL and 88 µg/mL, respectively. In assay [1], this compound registered an APTT of 1.7 IU mg-1. The compound further displayed a Selectivity index in the assay with MT4 [5] of 5.7.

For `CC(=O)N[C@H]1[C@@H](O[C@H]2[C@H](O)[C@@H](OC(C)=O)[C@H](O[C@H]3[C@@H](OS(=O)(=O)[O-])[C@@H](NS(=O)(=O)[O-])[C@@H](O[C@H]4[C@H](O)[C@@H](OS(=O)(=O)[O-])[C@H](O[C@H]5[C@H](O)[C@@H](CO)O[C@@H]5COS(=O)(=O)[O-])O[C@H]4C(=O)[O-])O[C@@H]3COS(=O)(=O)[O-])O[C@@H]2C(=O)[O-])O[C@H](COS(=O)(=O)[O-])[C@@H](O[C@@H]2O[C@@H](C(=O)[O-])[C@@H](O)[C@H](O)[C@H]2OC(C)=O)[C@@H]1O.[Na+].[Na+].[Na+].[Na+].[Na+].[Na+].[Na+].[Na+].[Na+]`, in assay [1], the APTT was 11 IU mg-1. Besides, the EC50 with MT4 [2] (setting [7]) came out at 77 µg/mL. This compound had a Selectivity index in the assay with MT4 [4] greater than 8.

`COC1C(NC(C)=O)C(OC2C(C(=O)[O-])OC(OC3C(NC(C)=O)C(OC4C(C(=O)[O-])OC(C)C(OC(=O)CCC(=O)[O-])C4O)OC(COC(=O)CCC(=O)[O-])C3OS(=O)(=O)[O-])C(OC(=O)CCC(=O)[O-])C2OC(=O)CCC(=O)[O-])OC(COC(=O)CCC(=O)[O-])C1OS(=O)(=O)[O-].[Na+].[Na+].[Na+].[Na+].[Na+].[Na+].[Na+].[Na+].[Na+]` (configuration not stated) displayed an APTT in assay [1] of 9 IU mg-1. The EC50 in the assay with MT4 [2] (setting [7]) came to 150 µg/mL; with MT4 [3] (setting [7]) it was 50.4 µg/mL. In addition, the Selectivity index came to 1.7 in the assay on MT4 [4] and 2 in the assay with MT4 [5].

Take `CCCCCCCC(=O)OC/C(=C\C(=O)[O-])OC1OC(COS(=O)(=O)[O-])C(OC2OC(C(=O)[O-])C(OC3OC(COS(=O)(=O)[O-])C(OC4OC(C(=O)[O-])C(OC5OC(CS(=O)(=O)[O-])C(O)C(OC(=O)CCCCCCC)C5NS(=O)(=O)[O-])C(OC(=O)CCCCCCC)C4OS(=O)(=O)[O-])C(OC(=O)CCCCCCC)C3NS(=O)(=O)[O-])C(OC(=O)CCCCCCC)C2OS(=O)(=O)[O-])C(OC(=O)CCCCCCC)C1NS(=O)(=O)[O-].[Na+].[Na+].[Na+].[Na+].[Na+].[Na+].[Na+].[Na+].[Na+].[Na+].[Na+]` (configuration not stated): the EC50 with HuT78 (setting [6]) is 20 µg/mL; with MT4 [2] (setting [7]), 3.3 µg/mL; with MT4 [3] (setting [7]), greater than 23.2 µg/mL. The Selectivity index in the assay on MT4 [4] is given as 6; in the assay with MT4 [5], greater than 1.

In the case of `CCCC(=O)OC/C(=C\C(=O)[O-])O[C@H]1O[C@H](COS(=O)(=O)[O-])[C@@H](O[C@@H]2O[C@@H](C(=O)[O-])[C@@H](O[C@H]3O[C@H](COS(=O)(=O)[O-])[C@@H](O[C@@H]4O[C@@H](C(=O)[O-])[C@@H](O[C@H]5O[C@H](CS(=O)(=O)[O-])[C@@H](O)[C@H](OC(=O)CCC)[C@H]5NS(=O)(=O)[O-])[C@H](OC(=O)CCC)[C@H]4OS(=O)(=O)[O-])[C@H](OC(=O)CCC)[C@H]3NS(=O)(=O)[O-])[C@H](OC(=O)CCC)[C@H]2OS(=O)(=O)[O-])[C@H](OC(=O)CCC)[C@H]1NS(=O)(=O)[O-].[Na+].[Na+].[Na+].[Na+].[Na+].[Na+].[Na+].[Na+].[Na+].[Na+].[Na+]` (stereo in doubt; 2d), the EC50 with HuT78 (hut78) worked out at 2.6 µg/mL; in the assay on MT4 [2] (mt4), 0.35 µg/mL. For the same compound, the APTT in assay [1] was 12 IU mg-1. Further, in the assay with MT4 [4], the Selectivity index is greater than 1430.

Take `CCCC(=O)OC/C(=C\C(=O)[O-])O[C@H]1O[C@H](COS(=O)(=O)[O-])[C@@H](O[C@@H]2O[C@@H](C(=O)[O-])[C@@H](O[C@H]3O[C@H](COS(=O)(=O)[O-])[C@@H](O[C@@H]4O[C@@H](C(=O)[O-])[C@@H](O[C@H]5O[C@H](CS(=O)(=O)[O-])[C@@H](O)[C@H](OC(=O)CCC)[C@H]5NS(=O)(=O)[O-])[C@H](OC(=O)CCC)[C@H]4OS(=O)(=O)[O-])[C@H](OC(=O)CCC)[C@H]3NS(=O)(=O)[O-])[C@H](OC(=O)CCC)[C@H]2OS(=O)(=O)[O-])[C@H](OC(=O)CCC)[C@H]1NS(=O)(=O)[O-].[Na+].[Na+].[Na+].[Na+].[Na+].[Na+].[Na+].[Na+].[Na+].[Na+].[Na+]` (stereo in doubt; 3b): the APTT in assay [1] came out at 5 IU mg-1. Also, the results for the EC50 with MT4 [2] (mt4) and in the assay with MT4 [3] (mt4) were 0.32 µg/mL and 1.94 µg/mL, respectively. For the same compound, the Selectivity index was 1121 in the assay on MT4 [4] and 185 with MT4 [5].

Take `CCCC(=O)OC/C(=C\C(=O)[O-])O[C@H]1O[C@H](COS(=O)(=O)[O-])[C@@H](O[C@@H]2O[C@@H](C(=O)[O-])[C@@H](O[C@H]3O[C@H](COS(=O)(=O)[O-])[C@@H](O[C@@H]4O[C@@H](C(=O)[O-])[C@@H](O[C@H]5O[C@H](CS(=O)(=O)[O-])[C@@H](O)[C@H](OC(=O)CCC)[C@H]5NS(=O)(=O)[O-])[C@H](OC(=O)CCC)[C@H]4OS(=O)(=O)[O-])[C@H](OC(=O)CCC)[C@H]3NS(=O)(=O)[O-])[C@H](OC(=O)CCC)[C@H]2OS(=O)(=O)[O-])[C@H](OC(=O)CCC)[C@H]1NS(=O)(=O)[O-].[Na+].[Na+].[Na+].[Na+].[Na+].[Na+].[Na+].[Na+].[Na+].[Na+].[Na+]` (stereo in doubt; 3c): the results for the EC50 in the assay with HuT78 (hut78) and in the assay with MT4 [3] (mt4) were 60.4 µg/mL and 1.17 µg/mL, respectively. Also, the APTT in assay [1] turned out to be 7 IU mg-1. In addition, the Selectivity index in the assay with MT4 [4] amounted to 1032; in the assay on MT4 [5], 282.

Regarding `CCCC(=O)OC/C(=C\C(=O)[O-])O[C@H]1O[C@H](COS(=O)(=O)[O-])[C@@H](O[C@@H]2O[C@@H](C(=O)[O-])[C@@H](O[C@H]3O[C@H](COS(=O)(=O)[O-])[C@@H](O[C@@H]4O[C@@H](C(=O)[O-])[C@@H](O[C@H]5O[C@H](CS(=O)(=O)[O-])[C@@H](O)[C@H](OC(=O)CCC)[C@H]5NS(=O)(=O)[O-])[C@H](OC(=O)CCC)[C@H]4OS(=O)(=O)[O-])[C@H](OC(=O)CCC)[C@H]3NS(=O)(=O)[O-])[C@H](OC(=O)CCC)[C@H]2OS(=O)(=O)[O-])[C@H](OC(=O)CCC)[C@H]1NS(=O)(=O)[O-].[Na+].[Na+].[Na+].[Na+].[Na+].[Na+].[Na+].[Na+].[Na+].[Na+].[Na+]` (stereo in doubt; 4a), the EC50 in the assay with HuT78 (hut78) is greater than 100 µg/mL; with MT4 [2] (mt4), 115 µg/mL. The compound also registered an APTT in assay [1] of 0.3 IU mg-1. Further, the Selectivity index in the assay with MT4 [4] was greater than 4; with MT4 [5], greater than 7140.

For `CCCC(=O)OC/C(=C\C(=O)[O-])O[C@H]1O[C@H](COS(=O)(=O)[O-])[C@@H](O[C@@H]2O[C@@H](C(=O)[O-])[C@@H](O[C@H]3O[C@H](COS(=O)(=O)[O-])[C@@H](O[C@@H]4O[C@@H](C(=O)[O-])[C@@H](O[C@H]5O[C@H](CS(=O)(=O)[O-])[C@@H](O)[C@H](OC(=O)CCC)[C@H]5NS(=O)(=O)[O-])[C@H](OC(=O)CCC)[C@H]4OS(=O)(=O)[O-])[C@H](OC(=O)CCC)[C@H]3NS(=O)(=O)[O-])[C@H](OC(=O)CCC)[C@H]2OS(=O)(=O)[O-])[C@H](OC(=O)CCC)[C@H]1NS(=O)(=O)[O-].[Na+].[Na+].[Na+].[Na+].[Na+].[Na+].[Na+].[Na+].[Na+].[Na+].[Na+]` (stereo in doubt; 4b), the results for the EC50 with HuT78 (hut78) and with MT4 [2] (mt4) were 17.4 µg/mL and 20.9 µg/mL, respectively. In addition, the APTT in assay [1] worked out at 1.5 IU mg-1. The figures for the Selectivity index in the assay on MT4 [4] and in the assay on MT4 [5] were greater than 24 and greater than 50000, respectively.

In the case of `CCCC(=O)OC/C(=C\C(=O)[O-])O[C@H]1O[C@H](COS(=O)(=O)[O-])[C@@H](O[C@@H]2O[C@@H](C(=O)[O-])[C@@H](O[C@H]3O[C@H](COS(=O)(=O)[O-])[C@@H](O[C@@H]4O[C@@H](C(=O)[O-])[C@@H](O[C@H]5O[C@H](CS(=O)(=O)[O-])[C@@H](O)[C@H](OC(=O)CCC)[C@H]5NS(=O)(=O)[O-])[C@H](OC(=O)CCC)[C@H]4OS(=O)(=O)[O-])[C@H](OC(=O)CCC)[C@H]3NS(=O)(=O)[O-])[C@H](OC(=O)CCC)[C@H]2OS(=O)(=O)[O-])[C@H](OC(=O)CCC)[C@H]1NS(=O)(=O)[O-].[Na+].[Na+].[Na+].[Na+].[Na+].[Na+].[Na+].[Na+].[Na+].[Na+].[Na+]` (stereo in doubt; 4j), the EC50 worked out at 10.7 µg/mL in the assay on HuT78 (hut78) and 0.21 µg/mL in the assay with MT4 [3] (mt4). The same compound registered an APTT in assay [1] of 19.8 IU mg-1. The Selectivity index with MT4 [5] came out at 2381.
